Assay outcomes (PubChem BioAssay)
Beta cell apopt: beta cell apoptosis inhibition; INS-1E cytokine-induced death, ATP luminescence, 48 h; percent of positive-control rescue, neutral wells zero; protection from apoptosis, % (concentration not given with the values); 0.8% of 300,000 active;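 active means Every replicate reaches about 75%, or at least half do and their mean reaches it too, limit read from the data; inconclusive means At least half of replicates reach the limit but their mean does not; inactive means Under half of replicates reach the limit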;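 further: 0% = cytokine-treated negative control wells and 100% = positive control rescue; higher means more ATP so stronger rescue from cytokine killing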
SKKanGAS inh: blocks kanamycin growth of S. pyogenes SKKanGAS strain | BacTiter-Glo, 6 h | inhibition, % at 7.5 µM | 1.3% of 300,000 active | AID 1662;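 active means mean replicate score, as percent of positive control median, at least 50; inconclusive means mean below 50 but one replicate at or above 50; inactive means mean and every replicate below 50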;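 further: strain carries kanamycin resistance gene driven by streptokinase promoter and grows in 40 µg/ml kanamycin; loss of luminescence reflects streptokinase promoter inhibition or plain growth inhibition; 0% = median of DMSO wells and 100% = positive control at its reference dose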
Calb FLC: C. albicans growth modulation with fluconazole | AID 1979 | growth inhibition, % (concentration not given with the values) | 0.57% of 300,000 active | C. albicans CaCi-2 (fluconazole-resistant clinical isolate) + fluconazole, Alamar Blue growth, 48 h;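 active means growth inhibition above about 58% in most replicates, limit read from the data, passing the limit was not always enough; inconclusive means exactly half the replicates above a set limit; inactive means most replicates below a set limit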;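 further: all wells also contain fluconazole at 8 µg/ml as a sub-toxic cotreatment; 0% = median of DMSO wells and 100% = median of geldanamycin control wells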
CSC inhib: cancer stem cell inhibition. cancer stem cell-like cells viability, luminescence. inhibition, % at 7.5 µM. 1.1% of 300,000 active; in the data active means inhibition above about 75%; inconclusive means no clear call, values can overlap the other calls; tested in HMLE shEcad cells
T cruzi repl: T. cruzi replication inhibition; T. cruzi beta-gal in NIH3T3, luminescence, 90 h; inhibition, % (no concentration beside the values); 1.4% of 300,000 active; AID 1885;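 active means mean inhibition across valid replicates above about 55%, limit read from the data; inconclusive means mean below that limit but half or more replicates reach it; inactive means mean below it, under half of replicates reach it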;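 further: signal also drops with host cell toxicity which is not excluded here; 0% = plate median of DMSO wells and 100% = zero luminescence signal; higher percent means less beta-gal luminescence so fewer parasites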
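Read-out: Parasite load inhibition, % | Test system: Mouse NIH/3T3 fibroblasts infected with β-gal-expressing T. cruzi Tulahuen C4 | Amount: 5,000 cells/well | Medium: DMEM, 2% fetal bovine serum | Signal: GalScreen β-gal luminescence, detergent lysis, 60 min | Timing: 3 h attach, ≥90 h co-culture | Also added: Tulahuen C4 trypomastigotes, 5000/well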
Mdm2-MdmX inh: disrupts the human Mdm2-MdmX interaction; inhibition, % at 8 µM; AID 485346; O15151+Q00987; 3% of 330,000 active; SaOS-2 split-luciferase Mdm2/MdmX complementation, luminescence;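 active means inhibition of at least 50% at 8 µM in the primary screen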
Target sequence (O15151 whole entry, looked up): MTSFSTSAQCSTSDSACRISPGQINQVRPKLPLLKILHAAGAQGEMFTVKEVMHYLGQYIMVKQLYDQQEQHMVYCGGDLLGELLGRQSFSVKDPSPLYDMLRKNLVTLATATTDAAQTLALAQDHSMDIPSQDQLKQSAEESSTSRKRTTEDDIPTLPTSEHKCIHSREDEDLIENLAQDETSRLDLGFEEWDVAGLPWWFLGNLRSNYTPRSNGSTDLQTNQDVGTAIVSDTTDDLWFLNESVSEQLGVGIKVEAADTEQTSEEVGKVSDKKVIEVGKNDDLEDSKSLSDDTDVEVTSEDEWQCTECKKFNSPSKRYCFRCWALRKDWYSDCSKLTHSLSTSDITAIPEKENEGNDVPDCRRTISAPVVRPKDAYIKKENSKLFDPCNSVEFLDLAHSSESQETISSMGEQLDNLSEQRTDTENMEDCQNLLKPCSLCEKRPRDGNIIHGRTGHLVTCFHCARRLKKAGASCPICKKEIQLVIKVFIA
Target sequence (Q00987 whole entry, looked up): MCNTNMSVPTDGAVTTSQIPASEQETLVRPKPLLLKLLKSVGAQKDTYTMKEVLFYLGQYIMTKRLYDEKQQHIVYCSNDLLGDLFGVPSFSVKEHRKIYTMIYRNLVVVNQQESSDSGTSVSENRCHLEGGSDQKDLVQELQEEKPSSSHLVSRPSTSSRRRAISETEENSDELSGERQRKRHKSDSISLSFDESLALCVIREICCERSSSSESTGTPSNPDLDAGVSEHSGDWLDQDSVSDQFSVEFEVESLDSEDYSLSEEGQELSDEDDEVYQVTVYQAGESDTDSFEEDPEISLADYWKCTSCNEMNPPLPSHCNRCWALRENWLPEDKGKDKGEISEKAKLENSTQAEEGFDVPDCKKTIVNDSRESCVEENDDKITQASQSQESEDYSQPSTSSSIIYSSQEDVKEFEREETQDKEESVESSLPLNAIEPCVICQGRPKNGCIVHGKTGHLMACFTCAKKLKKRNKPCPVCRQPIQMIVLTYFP
Mdm2-MdmX conf: confirmation of human Mdm2/MdmX interaction inhibitors. shares compounds with Mdm2-MdmX inh. Mdm2-MdmX binding, luminescent assay. inhibition, % at 8 µM. 55% of 10,000 active. AID 489028; in the data active means inhibition above about 40%
FLuc counter: inhibits full-length luciferase, flagging false Mdm2/MdmX hits; shares compounds with Mdm2-MdmX inh; SaOS-2 full-length luciferase counterscreen, luminescence; inhibition, % at 8 µM; 77% of 6,200 active; AID 504607;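 active means mean inhibition at 8 µM reaching about 37%, which flags the compound as non-specific, limit read from the data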;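 further: p53-null SaOS-2 cells with luciferase driven by a doxycycline-inducible promoter; compound on cells about two nights before reading with doxycycline added after day one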
* marks the source's active call; other numbers are inactive results; ? = inconclusive; . = no result shown. Rows were chosen to be rich in hits. Some 5.7% of all compounds tested hit in one or more screens of this group.

SMILES	Beta cell apopt	SKKanGAS inh	Calb FLC	CSC inhib	T cruzi repl	Mdm2-MdmX inh	Mdm2-MdmX conf	others
Cc1cc(C(=O)COC(=O)C2=COCCO2)c(C)n1-c1ccccc1	-4.0	.	.	2.5	.	83.1*	84.0*	FLuc counter=31.6
Cc1nn(C(=O)N(C)C)c(C)c1CN1C(=O)c2ccccc2C1=O	.	-0.7	-0.9	.	-2.6	-6.9	.
COc1ccc(-n2c(C)cc(/C=C3/SC(=S)N(C)C3=O)c2C)cc1	-3.4	0.1	-10.7	31.2	-15.6	.	.
COc1ccc(-c2nn(-c3ccccc3)cc2C(=O)Nc2nccs2)cc1	12.3	-3.9	0.4	-7.0	19.5	13.1	.
CCc1ccc(NC(=O)C(CC)Sc2nc3cc4c(cc3c(=O)n2Cc2ccco2)OCO4)cc1 (stereo not given)	66.9	3.3	-4.7	?	37.6	81.0*	8.7
CCN(CC)S(=O)(=O)c1ccc(NC(=S)Nc2ccc(F)cc2)cc1	-10.5	-1.0	-3.6	-15.7	-12.3	2.9	.
Cc1ccc(C(=O)NNc2ncnc3c2cnn3C)cc1	1.7	2.9	-3.5	-6.9	11.9	-6.3	.
CN(C)CCCNc1ncnc2c1c(-c1ccccc1)cn2-c1ccccc1	2.2	-4.3	-2.4	14.7	41.1	61.3*	42.4*	FLuc counter=89.3*
COc1nc(N)c(C#N)c(-c2ccc(N(C)CCC#N)cc2)c1C#N	9.8	9.7	4.9	22.6	16.7	73.2*	46.6*	FLuc counter=81.9*
CN1C(=O)/C(=C\c2cc(N=Nc3ccccc3)ccc2O)SC1=S	13.3	83.0*	-12.1	-0.4	-2.8	90.7*	54.1*	FLuc counter=34.4
CCc1ccccc1NC(=O)C(CC)Sc1nc2cc3c(cc2c(=O)n1Cc1ccco1)OCO3 (stereo not given)	.	3.1	21.9	67.5	-1.8	22.3	.
Cc1cc(/C=C2\NC(=O)N(Cc3ccc(Cl)cc3)C2=O)c(C)n1C	0.1	.	.	2.1	.	.	.
CCOC(=O)Cn1c2ccc(OC)cc2c2nc3ccccc3nc21	.	-3.4	-3.6	6.7	0.2	70.4*	25.4
Cc1ccc(/C=N/NC(=O)Cc2ccc(Cl)cc2)c(O)c1	83.4*	100.8*	-5.4	55.7	19.0	60.4*	53.8*	FLuc counter=42.2*
O=C(Nc1ccc(Oc2ccc(Cl)cc2)c(Cl)c1)c1cc(I)cc(I)c1O	-2.2	103.0*	.	100.3*	-9.3	100.4*	73.6*	FLuc counter=56.2*
O=[N+]([O-])c1ccc(O)c(/C=N/Nc2nn[nH]n2)c1	-7.9	-2.4	37.3	-0.9	2.3	-28.6	.
O=Nc1c(-c2c(O)[nH]c3cc(Br)ccc23)[nH]c2ccccc12	10.1	95.2*	52.6	103.4*	3.2	99.0*	31.3
O=C(O)C1CCC(Cn2c(SCc3cc(=O)n4cc(Br)ccc4n3)nc3ccsc3c2=O)CC1 (stereo not given)	-10.9	34.6	41.1	-15.5	-5.1	16.2	.
Cc1cc2c(C)cc(=O)[nH]c2cc1NC(=O)CCl	-14.8	2.1	2.3	13.8	12.3	39.8	.
CC1(C)c2ssc(=S)c2-c2ccccc2N1C(=O)CSC1=NCCS1	-7.1	0.2	10.7	3.1	48.3	51.9*	27.4
CC1CC(N(C(=O)c2ccco2)c2ccccc2)c2ccccc2N1C(=O)c1ccco1 (stereo not given)	-0.2	-1.1	-9.9	-5.9	11.8	4.0	.
Cc1ccccc1-n1ncc2c1CC(C)(C)CC2NC(=O)c1snnc1C (stereo not given)	6.2	3.4	-6.2	-9.3	-5.0	6.4	.
Nc1nc(N)c2[nH]cnc2n1	-2.9	1.7	-0.7	-13.2	53.5	16.4	.
O=C(NNc1c2ccccc2nc2ccccc12)C12CC3CC(CC(C3)C1)C2	13.0	3.4	-11.7	6.0	42.9	68.3*	3.6
COc1cc2c3nnc(-c4ccccc4)c-3cn(Cc3ccc(F)cc3)c2cc1OC	-27.2	8.8	4.9	7.2	15.2	45.8	.
SMILES	Beta cell apopt	SKKanGAS inh	Calb FLC	CSC inhib	T cruzi repl	Mdm2-MdmX inh	Mdm2-MdmX conf	others
O=C(Nc1ccc(Cl)c(Cl)c1)Nc1nnc(CC2=CCCCC2)s1	84.5*	1.8	-11.0	31.5	12.8	88.6*	27.2
CCC(O)CNC(=O)NC(=C(Cl)Cl)c1ccc(C)c(F)c1 (stereo not given)	-3.8	0.6	?	14.0	-27.5	76.5*	36.0	FLuc counter=38.2*
Cc1ccc(-c2nc3cccnc3o2)cc1NC(=O)COc1ccc(Cl)cc1C	64.1	5.3	2.1	-12.6	6.7	84.5*	18.7
Cc1cc(OCc2nc(-c3ccc(NC(=O)c4cccnc4)cc3)no2)ccc1Cl	125.5*	-11.0	-15.7	-8.6	-0.9	62.4*	11.3
O=C(c1ccc(C#CC2(O)CCCCC2)cc1)N1CCN(C(c2ccccc2)c2ccccc2)CC1	12.0	33.7	13.0	77.1*	34.6	56.6*	32.9
Cc1ccccc1Cn1c(CN2CCN(c3ccc(F)cc3)CC2)nc2c1c(=O)n(C)c(=O)n2C	8.1	3.6	-1.1	58.2	13.2	62.1*	27.6
Cn1c(CNC(=O)CNC(=O)Cc2ccc(Cl)cc2)cc(=O)n(C)c1=O	0.0	-2.0	13.3	-11.9	-17.4	5.1	.
N/C(=N\OC(=O)c1ccc(=O)n(Cc2ccc(Cl)cc2)c1)c1ccccn1	0.3	7.7	5.4	1.0	11.1	66.6*	34.2
CCN(CC)CCCn1c2c(c(SCC(=O)Nc3ccc4c(c3)OCO4)nc1=O)CCC2	-1.3	-2.8	-3.9	-2.8	-12.0	11.2	.
CCN(CC(=O)NCc1cccs1)C(=O)c1ccc(-c2ccc(F)cc2)o1	1.8	.	.	-18.2	.	27.0	.
COc1ccccc1C(=O)N1CCN(Cc2cccnc2)CC1	-0.6	-0.6	4.3	-18.6	17.9	14.0	.
Cc1ccccc1COCCN1CCN(S(=O)(=O)c2ccccc2)CCC1=O	-1.7	-3.2	-5.2	-7.9	-5.1	21.1	.
Cc1ccc(NC(=O)COC(=O)CCc2ccccc2)cc1S(=O)(=O)N1CCOCC1	1.1	.	.	-8.6	.	-19.4	.
CC(NCc1ccccc1O)C12CC3CC(CC(C3)C1)C2 (stereo not given)	-8.1	1.4	-20.8	16.7	15.7	14.4	.
COc1ccc(S(=O)(=O)N(C)C[C@H]2Oc3c(NC(=O)Nc4ccc(C(F)(F)F)cc4)cccc3C(=O)N([C@H](C)CO)C[C@@H]2C)cc1	13.3	.	.	49.5	.	51.7*	21.9
